These results are taken from ChEMBL document CHEMBL3769385 (J Med Chem, 2016).

The target in assay [1] is T1, 5-hydroxytryptamine receptor 2C (Homo sapiens) (UniProt P28335).
T1 sequence (whole entry): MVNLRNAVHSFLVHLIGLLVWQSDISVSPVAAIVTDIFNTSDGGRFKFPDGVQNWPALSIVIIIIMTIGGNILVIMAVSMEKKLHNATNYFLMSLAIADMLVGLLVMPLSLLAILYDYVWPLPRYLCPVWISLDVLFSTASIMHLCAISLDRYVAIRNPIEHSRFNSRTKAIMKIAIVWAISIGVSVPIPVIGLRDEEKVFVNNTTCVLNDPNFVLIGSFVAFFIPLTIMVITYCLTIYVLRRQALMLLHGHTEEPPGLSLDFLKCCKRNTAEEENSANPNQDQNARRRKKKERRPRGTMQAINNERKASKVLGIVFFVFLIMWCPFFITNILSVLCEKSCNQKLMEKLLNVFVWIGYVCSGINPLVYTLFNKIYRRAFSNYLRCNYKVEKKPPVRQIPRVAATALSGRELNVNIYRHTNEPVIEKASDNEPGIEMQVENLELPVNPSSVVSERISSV
Put plainly: Agonist activity at recombinant human 5HT2C-INI receptor expressed in Flp-In-293 cells assessed as calcium flux by FLIPR assay relative to 5-HT. The format is functional, cell-based.

The target in assay [2] is T2, 5-hydroxytryptamine receptor 2A (Homo sapiens, UniProt P28223). As to the kind of experiment: Agonist activity at human 5HT2A receptor expressed in Flp-In-293 cells assessed as calcium flux by FLIPR assay relative to 5-HT. The format is functional, cell-based. Background: A change in cytosolic calcium serves as a functional read-out for many receptors and channels.
T2 sequence (P28223 whole entry): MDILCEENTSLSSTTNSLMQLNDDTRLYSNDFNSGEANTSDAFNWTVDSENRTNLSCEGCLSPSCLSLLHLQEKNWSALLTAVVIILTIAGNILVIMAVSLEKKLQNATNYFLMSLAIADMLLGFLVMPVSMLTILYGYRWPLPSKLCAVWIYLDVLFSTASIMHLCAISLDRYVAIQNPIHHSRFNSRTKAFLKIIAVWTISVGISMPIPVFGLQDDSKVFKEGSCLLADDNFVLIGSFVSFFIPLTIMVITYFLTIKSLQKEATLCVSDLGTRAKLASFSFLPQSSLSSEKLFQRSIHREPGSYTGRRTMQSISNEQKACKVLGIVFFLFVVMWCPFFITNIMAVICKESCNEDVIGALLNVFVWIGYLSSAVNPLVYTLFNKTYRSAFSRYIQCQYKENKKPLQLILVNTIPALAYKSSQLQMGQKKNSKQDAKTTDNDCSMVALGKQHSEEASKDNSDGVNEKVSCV

The target in assay [3] is T2, 5-hydroxytryptamine receptor 2A.
For assay [4], the target named is T3, 5-hydroxytryptamine receptor 2C (Homo sapiens, UniProt P28335).
T3 sequence (P28335 whole entry): T1 sequence (whole entry)
As to the kind of experiment: Agonist activity at recombinant human 5HT2C-INI receptor expressed in Flp-In-293 cells assessed as calcium flux by FLIPR assay. The format is functional, cell-based.

The target in assay [5] is T4, 5-hydroxytryptamine receptor 2B (Homo sapiens, UniProt P41595).
T4 sequence (P41595 whole entry): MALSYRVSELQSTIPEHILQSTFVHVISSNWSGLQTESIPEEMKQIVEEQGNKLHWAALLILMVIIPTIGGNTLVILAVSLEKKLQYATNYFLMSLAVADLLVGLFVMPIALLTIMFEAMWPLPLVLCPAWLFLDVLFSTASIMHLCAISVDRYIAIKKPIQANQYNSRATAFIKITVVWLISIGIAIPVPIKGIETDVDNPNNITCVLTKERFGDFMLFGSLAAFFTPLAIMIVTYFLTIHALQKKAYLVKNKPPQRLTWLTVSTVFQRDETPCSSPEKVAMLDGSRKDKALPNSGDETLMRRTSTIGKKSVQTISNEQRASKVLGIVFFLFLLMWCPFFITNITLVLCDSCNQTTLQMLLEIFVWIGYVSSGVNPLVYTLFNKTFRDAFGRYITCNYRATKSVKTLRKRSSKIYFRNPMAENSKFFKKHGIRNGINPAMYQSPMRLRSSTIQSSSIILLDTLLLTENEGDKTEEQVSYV
The target of assay [6] is T4, 5-hydroxytryptamine receptor 2B. As to the kind of experiment: Agonist activity at recombinant human 5HT2B receptor expressed in Flp-In-293 cells assessed as calcium flux by FLIPR assay relative to 5-HT. The format is functional, cell-based.
In assay [7] the target is Serotonin 2 receptors; 5-HT2a & 5-HT2c (Homo sapiens) (UniProt P28223+P28335). As to the kind of experiment: Selectivity ratio of EC50 for recombinant human 5HT2A receptor to EC50 for recombinant human 5HT2C-INI receptor.
Chain of Serotonin 2 receptors; 5-HT2a & 5-HT2c (Homo sapiens) (P28223 whole entry, looked up, one chain of several): as the sequence (P28223 whole entry) above
For assay [8], the species on record is Homo sapiens. Put plainly: Selectivity ratio of EC50 for recombinant human 5HT2B receptor to EC50 for recombinant human 5HT2C-INI receptor. The method, boiled down:
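Calcium flux measured by FLIPR in Flp-In-293 cells stably expressing human 5-HT2B or 5-HT2C-INI receptors.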

A word on the Emax: it is the maximal effect, on the per cent scale that the assay sets. With `C=CCOc1ccc(F)c(Cl)c1C1CC1CN` (single isomer, unassigned; (-)) [listing 1 of 2 here], the Emax in assay [1] came to 89%. As for `COc1cc(Cl)c(Cl)cc1C1CC1CN` (stereo in doubt; (-)-20e), the Emax in assay [2] came out at 75%; in assay [1] it was 89%. As for `COc1cc(Cl)c(Cl)cc1C1CC1CN` (single isomer, unassigned; (+)), the Emax came to 85% in assay [2] and 95% in assay [1]. For `COc1ccc(F)c(F)c1C1CC1CN` (single isomer, unassigned; (+)) [listing 1 of 2 here], the EC50 turned out to be 437 nM in assay [3], 9.5 nM in assay [4] (read-out: EC50) and 209 nM in assay [5].

In the case of `C=CCOc1ccc(F)c(Cl)c1C1CC1CN` (single isomer, unassigned; (+)) [listing 1 of 2 here], the EC50 in assay [4] (read-out: pEC50 (converted)) is 97.7 nM. Consider `COc1cc(F)c(Cl)cc1C1CC1CN` (stereo in doubt; (-)-20c) [listing 1 of 2 here], for which the results for the EC50 in assay [3], in assay [4] (read-out: EC50) and in assay [5] were 235 nM, 16 nM and 329 nM, respectively. Regarding `NCC1CC1c1c(OCCF)ccc(F)c1F` (single isomer, unassigned; (+)), the Emax in assay [1] was determined as 96%. For `NCC1CC1c1c(OCCF)ccc(F)c1Cl` (stereo in doubt; (-)-21g), the Emax in assay [1] turned out to be 80%.

Turning to `NCC1CC1c1cc(Cl)c(F)cc1OCCF` (single isomer, unassigned; (+)), the Emax in assay [6] stood at 39%; in assay [1], 87%.

Consider `NCC1CC1c1cc(Cl)c(Cl)cc1OCCF` (single isomer, unassigned; (-)), for which the Emax in assay [1] amounted to 75%. Take `C=CCOc1cc(F)c(Cl)cc1C1CC1CN` (single isomer, unassigned; (+)) [listing 1 of 2 here]: the Emax in assay [6] turned out to be 34%; in assay [1] it was 87%. For the compound `COc1ccc(F)c(Cl)c1C1CC1CN` (single isomer, unassigned; (-)), the Emax came to 72% in assay [2] and 96% in assay [1]. For `COc1ccc(Cl)c(F)c1C1CC1CN` (single isomer, unassigned; (+)) [listing 1 of 2 here], the EC50 in assay [3] amounted to 212 nM; in assay [4] (read-out: EC50) it was 13 nM; in assay [5], 354 nM. Consider `COc1cc(F)c(Cl)cc1C1CC1CN` (single isomer, unassigned; (+)) [listing 1 of 2 here], for which the Emax in assay [2] amounted to 93%; in assay [6], 59%; in assay [1] it was 97%.

On to `COc1cc(F)c(Cl)cc1C1CC1CN` (stereo in doubt; (-)-20c) [listing 2 of 2 here], for which the Emax in assay [2] was 88%; in assay [6], 44%; in assay [1], 98%.

Regarding `C=CCOc1cc(Cl)c(Cl)cc1C1CC1CN` (single isomer, unassigned; (+)), the Emax in assay [1] is 88%. As for `NCC1CC1c1c(OCCF)ccc(F)c1Cl` (single isomer, unassigned; (+)), in assay [1], the maximal response (Emax) worked out at 86%.

Regarding `C=CCOc1ccc(Cl)c(Cl)c1C1CC1CN` (single isomer, unassigned; (+)), the Emax in assay [1] turned out to be 70%.

Take `C=CCOc1cc(F)c(Cl)cc1C1CC1CN` (single isomer, unassigned; (+)) [listing 2 of 2 here]: the EC50 in assay [5] was found to be 1000 nM. For `COc1ccc(Cl)c(Cl)c1C1CC1CN` (stereo in doubt; (+)-20f), the Emax in assay [2] turned out to be 78%; in assay [6], 26%; in assay [1], 98%. `COc1cc(F)c(F)cc1C1CC1CN` (single isomer, unassigned; (-)) [listing 1 of 2 here] gave an EC50 in assay [3] of 511 nM.

`COc1cc(F)c(F)cc1C1CC1CN` (single isomer, unassigned; (+)): the Emax is 69% in assay [6] and 108% in assay [1]. In the same order, the values of `C=CCOc1ccc(F)c(F)c1C1CC1CN` (single isomer, unassigned; (-)) are 26% and 89%. For `C=CCOc1ccc(Cl)c(Cl)c1C1CC1CN` (stereo in doubt; (-)-22f), the Emax in assay [1] is 93%. Turning to `COc1ccc(Cl)c(F)c1C1CC1CN` (single isomer, unassigned; (-)), the Emax in assay [2] came to 86%; in assay [6] it was 64%; in assay [1], 93%.

In the case of `C=CCOc1ccc(Cl)c(F)c1C1CC1CN` (stereo in doubt; (-)-22d), in assay [1], the Emax is 87%. Regarding `COc1cc(F)c(Cl)cc1C1CC1CN` (single isomer, unassigned; (+)) [listing 2 of 2 here], the EC50 was 81 nM in assay [3], 7.6 nM in assay [4] (read-out: EC50), 7.76 nM in assay [4] (read-out: pEC50 (converted)) and 25 nM in assay [5].

In the case of `COc1ccc(F)c(Cl)c1C1CC1CN` (stereo in doubt; (+)-20g), the Emax turned out to be 77% in assay [2] and 89% in assay [1]. As for `NCC1CC1c1c(OCCF)ccc(Cl)c1Cl` (single isomer, unassigned; (-)), in assay [1], the Emax was found to be 85%.

Turning to `NCC1CC1c1cc(Cl)c(F)cc1OCCF` (stereo in doubt; (-)-21c), the Emax worked out at 26% in assay [6] and 70% in assay [1].

As for `COc1ccc(F)c(F)c1C1CC1CN` (stereo in doubt; (-)-20b), the Emax in assay [2] was found to be 72%; in assay [6] it was 62%; in assay [1], 108%. `NCC1CC1c1c(OCCF)ccc(Cl)c1F` (single isomer, unassigned; (-)): in assay [1], the Emax was found to be 80%. `COc1ccc(Cl)c(Cl)c1C1CC1CN` (single isomer, unassigned; (-)): the figures for the Ratio EC50 in assay [7] and in assay [8] were 40 and 31, respectively. In addition, the Emax in assay [2] worked out at 88%; in assay [6], 53%; in assay [1], 104%. Regarding `COc1cc(F)c(F)cc1C1CC1CN` (single isomer, unassigned; (-)) [listing 2 of 2 here], the Emax came out at 59% in assay [6] and 104% in assay [1].

Regarding `NCC1CC1c1cc(F)c(F)cc1OCCF` (single isomer, unassigned; (+)), in assay [1], the Emax came to 95%.

Take `COc1ccc(Cl)c(F)c1C1CC1CN` (single isomer, unassigned; (+)) [listing 2 of 2 here]: the results for the Emax in assay [2], in assay [6] and in assay [1] were 85%, 52% and 92%, respectively. For `C=CCOc1ccc(F)c(Cl)c1C1CC1CN` (single isomer, unassigned; (-)) [listing 2 of 2 here], in assay [4] (read-out: EC50), the EC50 came to 104 nM. Regarding `NCC1CC1c1c(OCCF)ccc(F)c1F` (single isomer, unassigned; (-)), the Emax in assay [1] was 78%. In the case of `C=CCOc1ccc(Cl)c(F)c1C1CC1CN` (single isomer, unassigned; (+)), the Emax in assay [1] amounted to 90%.

`COc1ccc(F)c(F)c1C1CC1CN` (single isomer, unassigned; (+)) [listing 2 of 2 here]: the Emax stood at 79% in assay [2], 64% in assay [6] and 108% in assay [1]. On to `C=CCOc1ccc(F)c(F)c1C1CC1CN` (single isomer, unassigned; (+)), for which the Emax in assay [6] amounted to 35%; in assay [1], 100%. As to `C=CCOc1ccc(F)c(Cl)c1C1CC1CN` (single isomer, unassigned; (+)) [listing 2 of 2 here], the Emax in assay [1] came to 92%. On the same count and under the same terms, with `NCC1CC1c1cc(Cl)c(Cl)cc1OCCF` (single isomer, unassigned; (+)) the figure was 87%; with `C=CCOc1cc(Cl)c(Cl)cc1C1CC1CN` (stereo in doubt; (-)-22e), 84%; with `NCC1CC1c1cc(F)c(F)cc1OCCF` (single isomer, unassigned; (-)), 73%.

`NCC1CC1c1c(OCCF)ccc(Cl)c1Cl` (single isomer, unassigned; (+)): the Emax in assay [1] came out at 90%.

Take `NCC1CC1c1c(OCCF)ccc(Cl)c1F` (stereo in doubt; (+)-21d): the Emax in assay [1] came out at 86%. Take `C=CCOc1cc(F)c(Cl)cc1C1CC1CN` (single isomer, unassigned; (-)): the Emax is 22% in assay [6] and 77% in assay [1].
